Experimental findings from ChEMBL document CHEMBL4602702, “Red-Emitting Dibenzodiazepinone Derivatives as Fluorescent Dualsteric Probes for the Muscarinic Acetylcholine M2 Receptor” (J Med Chem, 2020) are described below.

Test [1] concerns the target T1, Muscarinic acetylcholine receptor M2 (Homo sapiens, UniProt P08172).
T1 sequence (P08172 whole entry): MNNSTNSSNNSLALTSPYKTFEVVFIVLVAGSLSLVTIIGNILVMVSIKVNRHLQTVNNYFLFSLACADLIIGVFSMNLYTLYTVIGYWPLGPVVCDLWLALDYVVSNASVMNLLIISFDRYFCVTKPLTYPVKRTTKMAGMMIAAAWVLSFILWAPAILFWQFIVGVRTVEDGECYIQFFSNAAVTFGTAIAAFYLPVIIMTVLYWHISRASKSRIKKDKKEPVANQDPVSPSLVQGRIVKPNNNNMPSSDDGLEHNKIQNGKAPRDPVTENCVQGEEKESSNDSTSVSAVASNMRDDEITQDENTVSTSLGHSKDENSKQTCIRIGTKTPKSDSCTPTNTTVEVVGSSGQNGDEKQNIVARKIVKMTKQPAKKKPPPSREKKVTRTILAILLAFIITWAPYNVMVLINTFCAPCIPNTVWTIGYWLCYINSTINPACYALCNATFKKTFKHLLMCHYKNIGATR
The test is described as follows: Displacement of 4-(2-((1E,3E)-5-((E)-1-(6-((3,5-Bis((2-(3-(1-(4-(1-(2-oxo-2-(11-oxo-10,11-dihydro-5H-dibenzo[b,e][1,4]diazepin-5-yl)ethyl)piperidin-4-yl)butyl)-1H-imidazol-4-yl)propanamido)ethyl)carbamoyl)benzyl)amino)-6-oxohexyl)-3,3-dimethyl-5-sulfoindolin-2-ylidene)penta-1,3-dien-1-yl)-3,3-dimethyl-3H-indol-1-ium-1-yl)butane-1-sulfonate Tris(hydrotrifluoroacetate) fluorescent tracer from human muscarinic M2 receptor expressed in […] cells measured after 60 mins by Hoechst H33342 dye based confocal plate reader assay. In kind it is cell-based.

The target in test [2] is T1, Muscarinic acetylcholine receptor M2. The test is described as follows: Displacement of 4-(2-((1E,3E)-5-((E)-3,3-Dimethyl-1-(6-oxo-6-((2-(3-(1-(4-(1-(2-oxo-2-(11-oxo-10,11-dihydro-5H-dibenzo[b,e][1,4]diazepin-5-yl)ethyl)piperidin-4-yl)butyl)-1H-imidazol-4-yl)propanamido)ethyl)-amino)hexyl)-5-sulfoindolin-2-ylidene)penta-1,3-dien-1-yl)-3,3-dimethyl-3H-indol-1-ium-1-yl)butane-1-sulfonateHydrotrifluoroacetate fluorescent tracer from human muscarinic M2 receptor expressed in […] cells measured after 60 mins by Hoechst H33342 dye based confocal plate reader assay. Format: cell-based.

For test [3], the target named is T2, Muscarinic acetylcholine receptor M1 (Homo sapiens, UniProt P11229).
T2 sequence (P11229 whole entry): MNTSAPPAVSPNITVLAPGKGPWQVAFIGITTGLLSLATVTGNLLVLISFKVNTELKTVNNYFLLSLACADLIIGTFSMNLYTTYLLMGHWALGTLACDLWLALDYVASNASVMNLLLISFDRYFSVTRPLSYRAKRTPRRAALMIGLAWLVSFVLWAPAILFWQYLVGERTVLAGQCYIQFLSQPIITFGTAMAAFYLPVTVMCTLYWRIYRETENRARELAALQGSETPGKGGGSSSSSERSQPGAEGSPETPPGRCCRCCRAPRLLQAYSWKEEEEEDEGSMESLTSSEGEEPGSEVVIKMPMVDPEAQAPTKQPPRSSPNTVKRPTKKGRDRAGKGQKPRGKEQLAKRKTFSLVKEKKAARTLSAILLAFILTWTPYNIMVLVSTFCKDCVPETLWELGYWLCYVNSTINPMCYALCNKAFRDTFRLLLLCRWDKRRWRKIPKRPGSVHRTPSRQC
The test is described as follows: Displacement of [3H]-QNB from truncated EGFP-fused human muscarinic M1 receptor expressed in HEK293 cells by […]. Format: cell-based. Background: In a radioligand displacement assay an active substance lowers the binding of a labelled ligand.

In test [4] the target is T3, Muscarinic acetylcholine receptor M1 (Homo sapiens) (UniProt P11229).
T3 sequence (whole entry): T2 sequence (P11229 whole entry)
Nature of the test: Displacement of [3H]-NMS from human muscarinic M1 receptor expressed in CHO cells by scintillation counting method. In kind it is cell-based.

The target in test [5] is T4, Muscarinic acetylcholine receptor M2 (Homo sapiens) (UniProt P08172).
T4 sequence (whole entry): T1 sequence (P08172 whole entry)
The test is described as follows: Displacement of [3h]-NMS from human muscarinic M2 receptor expressed in CHO cells by radioligand binding assay. In kind it is cell-based.

For test [6], the target named is T1, Muscarinic acetylcholine receptor M2. The test is described as follows: Displacement of 4-(2-((1E,3E)-5-((E)-3,3-Dimethyl-1-(6-oxo-6-((2-(4-(4-(1-(2-oxo-2-(11-oxo-10,11-dihydro-5H-dibenzo[b,e][1,4]diazepin-5-yl)ethyl)piperidin-4-yl)butyl)piperazin-1-yl)ethyl)amino)hexyl)-5-sulfoindolin-2-ylidene)penta-1,3-dien-1-yl)-3,3-dimethyl-3H-indol-1-ium-1-yl)butane-1-sulfonate Bis(hydrotrifluoroacetate) fluorescent tracer from human muscarinic M2 receptor expressed in […] cells measured after 60 mins by Hoechst H33342 dye based confocal plate reader assay. In kind it is cell-based.

Test [7] has the same target. Nature of the test: Displacement of 4-(2-((1E,3E)-5-((E)-3,3-Dimethyl-1-(6-oxo-6-((2-(3-(1-(4-(1-(2-oxo-2-(11-oxo-10,11-dihydro-5H-dibenzo[b,e][1,4]diazepin-5-yl)ethyl)piperidin-4-yl)butyl)-1H-imidazol-4-yl)propanamido)ethyl)-amino)hexyl)-5-sulfoindolin-2-ylidene)penta-1,3-dien-1-yl)-3,3-dimethyl-3H-indol-1-ium-1-yl)butane-1-sulfonateHydrotrifluoroacetate fluorescent tracer from human muscarinic M2 receptor expressed in CHO-K9 cells by competition binding assay. In kind it is cell-based. The note with it: read-out: pA2 (converted). The method, boiled down:
(§1)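 High-content imaging competition binding at intact CHO-hM2R cells against fluorescent tracer at 10 nM. Separately, flow cytometry competition with the fluorescent tracer at 1 nM at live cells. Four-parameter logistic fits; mean ± SEM of at least two experiments in duplicate.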

The target is the same in test [8]. Nature of the test: Displacement of 4-(2-((1E,3E)-5-((E)-3,3-Dimethyl-1-(6-oxo-6-((2-(4-(4-(1-(2-oxo-2-(11-oxo-10,11-dihydro-5H-dibenzo[b,e][1,4]diazepin-5-yl)ethyl)piperidin-4-yl)butyl)piperazin-1-yl)ethyl)amino)hexyl)-5-sulfoindolin-2-ylidene)penta-1,3-dien-1-yl)-3,3-dimethyl-3H-indol-1-ium-1-yl)butane-1-sulfonate Bis(hydrotrifluoroacetate) fluorescent tracer from human muscarinic M2 receptor expressed in CHO-K9 cells by competition binding assay. Format: cell-based. The note with it: read-out: pA2 (converted). In outline: as §1

Test [9] has the same target. Nature of the test: Displacement of 4-(2-((1E,3E)-5-((E)-3,3-Dimethyl-1-(6-oxo-6-((2-(4-(4-(1-(2-oxo-2-(11-oxo-10,11-dihydro-5H-dibenzo[b,e][1,4]diazepin-5-yl)ethyl)piperidin-4-yl)butyl)piperazin-1-yl)ethyl)amino)hexyl)-5-sulfoindolin-2-ylidene)penta-1,3-dien-1-yl)-3,3-dimethyl-3H-indol-1-ium-1-yl)butane-1-sulfonate Bis(hydrotrifluoroacetate) fluorescent tracer from human muscarinic M2 receptor expressed in CHO-K9 cells by FACSCalibur flow cytometry. Format: cell-based.

For test [10] the target is unchanged. The test is described as follows: Displacement of 4-(2-((1E,3E)-5-((E)-1-(6-((3,5-Bis((2-(3-(1-(4-(1-(2-oxo-2-(11-oxo-10,11-dihydro-5H-dibenzo[b,e][1,4]diazepin-5-yl)ethyl)piperidin-4-yl)butyl)-1H-imidazol-4-yl)propanamido)ethyl)carbamoyl)benzyl)amino)-6-oxohexyl)-3,3-dimethyl-5-sulfoindolin-2-ylidene)penta-1,3-dien-1-yl)-3,3-dimethyl-3H-indol-1-ium-1-yl)butane-1-sulfonate Tris(hydrotrifluoroacetate) fluorescent tracer from human muscarinic M2 receptor expressed in CHO-K9 cells by competition binding assay. Format: cell-based. The settings on record: read-out: pA2 (converted). In outline: as §1

Test [11] deals with Muscarinic acetylcholine receptor M2 (Homo sapiens) (UniProt P08172). Nature of the test: Displacement of [3H]-UR-SK259 human muscarinic M2 receptor.

What is called Ki is a dissociation constant, usually derived from enzyme kinetics or from competition with a known ligand. Read a high Ki as a looser hold on the target. As usually defined, the Kd is a measure of binding affinity in units of concentration.

In the case of `CCC(=O)NCc1cc(C(=O)NCCNC(=O)CCc2cn(CCCCC3CCN(CC(=O)N4c5ccccc5NC(=O)c5ccccc54)CC3)cn2)cc(C(=O)NCCNC(=O)CCc2cn(CCCCC3CCN(CC(=O)N4c5ccccc5NC(=O)c5ccccc54)CC3)cn2)c1`, the Ki in [1] is 0.525 nM; in test [2], 0.355 nM.

As for `O=C(CCC1=[N+]2C(=Cc3ccc(-c4cccs4)n3[B-]2(F)F)C=C1)NCCOCCOCCOCCOCCOCCOCCCN1CCN(CC(=O)N2c3ccccc3C(=O)Nc3cccnc32)CC1`, the Ki in test [3] is 8.91 nM.

For `Cc1scc2c1N(C(=O)CN1CCN(CCCCCCCCCCNC(=O)Cc3ccc4c(c3)C(C)(C)C3=C5C=C6C7=[N+](CCC6OC5CCN34)c3ccc(S(=O)(=O)[O-])cc3C7(C)C)CC1)c1ccccc1NC2=O` (stereo unspecified), the pK in test [4] worked out at 10.5; in test [5], 10.3.

Regarding `O=C1CCCN1CC#CCN1CCCC1` [OXOTREMORINE], the inhibitory constant (Ki) in test [1] is 1780 nM; in test [6], 851 nM; in test [2], 1020 nM.

Turning to `C[N+](C)(CCCCCC[N+](C)(C)CCCN1C(=O)c2ccccc2C1=O)CCCN1C(=O)c2ccccc2C1=O`, the Kb in test [7] was 457 nM; in [8], 148 nM; in test [10] it was 200 nM. Besides, the Ki in [1] is 851 nM; in [6], 1410 nM; in [2], 646 nM; in test [9], 407 nM.

On to `CCC(=O)NCc1cc(C(=O)NCCN2CCC(N3CCC(n4c(=O)[nH]c5ccccc54)CC3)CC2)cc(C(=O)NCCN2CCN(CCCCC3CCN(CC(=O)N4c5ccccc5NC(=O)c5ccccc54)CC3)CC2)c1`, for which the Kd in test [11] was 0.813 nM.
